Screening data from PubChem BioAssay.
In the library only some 3% were active in any assay of this set; here they are far more common.
PKD1 kinase inh: PKD1 (human) kinase inhibition; 200,000 tested, 0.056% active; AID 797; inhibition, % (no concentration beside the values); PKD1 kinase fluorescence polarization assay; in the data active = inhibition above about 50%
ROMK mod: modulators of human ROMK potassium channel. 130,000 tested, 2% active. Tet-inducible ROMK, thallium flux fluorescence; actives lie on both sides. AID 1918. P48048. B-score at 10 µM;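 active = signal ratio slope over the read window, or its plate-corrected B-score, at least 3 SD from the plate mean, either direction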;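 also: B-score of the F/F0 ratio slope over 7 to 12 s after thallium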
KCC2 mod: modulates chloride dependent transport by human KCC2; Q9H2X9; KCC2 cells, thallium flux FluoZin-2 fluorescence; B-score of Tl+ flux slope (higher = more flux/activation; lower = inhibition) at 10 µM; 190,000 tested, 2.2% active; AID 1456;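 active = thallium flux slope and its plate-corrected score both differing from the plate sample mean at a set confidence after two filtering rounds, in either direction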;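 also: slope of fluorescence scaled to starting intensity during 10 to 20 s after thallium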
Rad51 HR inh: blocks human Rad51 in homologous recombination; Q06609; 200,000 tested, 0.085% active; inhibition, % at 10 µM; hRad51 DNA strand exchange, fluorescence dequenching;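 active = inhibition above 40% at the single screening dose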;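 also: 0% = DMSO control wells and 100% = blanks with heterologous ssDNA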
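material = hRad51 filaments on single-stranded DNA | timing = filaments 15 min 37 °C, then compound 30 min | signal = FRET fluorescence dequenching, excitation 485 nm, emission 520 nm | benchmarks = control wells and blank wells on each plate | evaluation = percent inhibition relative to plate controls and blanks | compound = 10 µM final, single point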
Active calls of the source: *; . = no result shown.

SMILES	PKD1 kinase inh	ROMK mod	KCC2 mod	Rad51 HR inh
CCOC(=O)c1c(-c2ccc(C)o2)csc1NC(=S)NC(=O)c1cccs1	-18.4	-0.434	6.26*	2.1
C=CCN(CC=C)C(=S)NC(=O)c1ccc([N+](=O)[O-])cc1	-0.3	.	45.5*	2.2
COc1ccc(C)cc1NC(=O)C(=O)NNC(=O)COc1ccc(Cl)cc1	-6.4	7.13*	77.9*	-2.0
Cc1ccc(C(=O)Nc2ncc(C)s2)o1	-0.3	.	.	-10.1
CN1CC=C2C(C#N)=C(N)C(C#N)(C#N)C(c3ccsc3)C2C1 (stereo not drawn)	-4.8	.	-0.181	-4.1
O=C(Nc1ccc(F)cc1)C1C(c2ccccc2)C1(Cl)Cl (stereo not drawn)	2.7	-0.648	-0.686	-4.2
O=[N+]([O-])c1ccc(N/N=C/c2sc(N3CCOCC3)nc2-c2ccccc2)c(S(=O)(=O)Nc2ccccc2Cl)c1	0.1	-5.04*	-1.37	.
Cc1cc(NC(=O)CSc2nc(CCC3CCCC3)nc3ccccc23)no1	-9.3	.	-2.59	0.0
COc1ccc(S(=O)(=O)N2CCCC2C(=O)n2nc(C)cc2C)cc1 (stereo not drawn)	-0.9	0.018	-0.526	.
S=c1nc(-c2ccc(Br)cc2)oc2c1CCCC2	-4.8	.	82.6*	.
COc1ccccc1NC(=O)OCC#CCOC(=O)Nc1ccccc1OC	.	0.454	-0.262	7.3
CCN(CC)S(=O)(=O)c1cc(C(=O)OCC(=O)NC(=O)c2cccn2C)ccc1C	-1.2	-0.078	-0.163	.
CC(C)n1c(Nc2ccccc2)nc2ccccc21	0.4	-3.18*	0.437	-8.7
Cc1cccc(/C=C/C(=O)c2cc(Br)ccc(=O)c2O)c1	5.7	-0.394	10.5*	-1.6
CN(C)[C@@H]1CCC[C@@H]1OC(=O)C(c1ccccc1)c1ccccc1	11.1	-0.875	1.61	-4.0
CCNC(=S)N/N=C/c1c(Cl)cccc1Cl	-9.5	-1.33	9.33*	14.7
CCOC(=O)CSc1nc2sc3c(c2c(=O)n1C1CCCCC1)CCN(C)C3	2.9	-3.52*	0.187	-10.7
O=C(NC1CC1)C1CCN(C2CCN(C(=O)CC3=CCCCC3)CC2)CC1	-3.0	-0.0278	-0.292	0.3
CCc1ccc(/C=C/C(=O)c2cc(Br)ccc(=O)c2O)cc1	-7.0	1.49	8.01*	-6.5
C/C(=N\NC(=S)Nc1cccc(C)c1)c1ccccc1	8.4	1.42	7.42*	-5.8
N#CC1=C(N)C(C#N)(C#N)C(c2cccnc2)C2CC(c3ccccc3)CC=C12 (stereo not drawn)	-10.3	.	-2.58*	-2.3
O=C(O)c1cccc(N2CCCC2=O)c1	-5.2	-0.903	0.467	1.8
CCNC(=O)COc1ccc(Br)cc1Cl	-8.2	.	-0.308	0.9
CSC(=S)N/N=C(\C)c1ccccc1	-5.4	10.5*	143*	18.0
COc1ccc(-c2nsc(SCC(=O)NCC3CCCO3)n2)cc1 (stereo not drawn)	-8.3	-1.62	0.565	-1.6
SMILES	PKD1 kinase inh	ROMK mod	KCC2 mod	Rad51 HR inh
Cc1ccc(Cl)cc1N1CCN(C(=O)Cn2ccc3ccccc3c2=O)CC1	-10.3	-3.64*	.	-1.7
CCCOC(=S)NC(=O)c1sc2ccccc2c1Cl	-8.6	.	60.4*	7.3
O=C1OCC2=C1C(c1ccccc1)CC(=O)N2c1ccccc1 (stereo not drawn)	8.6	-0.357	-0.0089	51.3*
CCOC(=O)c1c(C)[nH]c(C)c1C(=O)CSc1nnc(-c2ccco2)n1Cc1ccccc1	-8.8	.	-2.23	-3.6
Cc1cc(C(=O)N2CCN(Cc3ccccc3)CC2)on1	3.3	.	0.0294	5.8
Cc1ccc(/C=C/C(=O)c2cc(Br)ccc2OC(=O)c2ccco2)cc1	-11.4	.	-0.032	-14.3
Cc1ccc(C)c(NC(=S)NCC(c2ccccc2)N(C)C)c1 (stereo not drawn)	-8.8	0.261	-0.103	5.3
O=c1[nH]cc(C(F)(F)F)cc1NS(=O)(=O)c1ccccc1[N+](=O)[O-]	-0.7	0.0839	-0.00453	3.7
O=C(Cc1ccccc1)Nc1nc(=O)c2ccccc2s1	-3.8	.	4.12*	9.2
CC(CC(=O)Nc1ncc([N+](=O)[O-])s1)c1ccccc1 (stereo not drawn)	0.3	-4.35*	.	11.8
COc1cccc(/C=C2\SC(=S)N(CC3CCCO3)C2=O)c1 (stereo not drawn)	-4.3	.	-0.175	4.2
Cc1ccc(C)c(NC(=S)c2nc3ccccc3s2)c1	2.7	.	22.3*	.
NC(=O)c1ccccc1NC(=O)c1ccccc1Cl	.	.	-0.076	.
NS(=O)(=O)c1ccc(CCNS(=O)(=O)c2cccc(C(=O)O)c2)cc1	.	.	0.752	-12.5
CC1CCCC2(C1)NC(=S)c1c(sc3c1CCCC3)N2 (stereo not drawn)	2.4	0.49	53.9*	-2.2
CCn1nc(C(=O)OCC(=O)N2CCc3ccccc32)c2ccccc2c1=O	-13.4	.	-3.42*	-3.1
C=CCOc1ccc(Br)cc1CNC(C)(C)CO	-0.5	.	0.254	3.1
